{"data": "Published values gathered from unrelated publications", "target": "Death-associated protein kinase 1 (DAPK1, Homo sapiens, UniProt P53355)"}
{"Compound": "O=C(NCCCN1CCOCC1)c1ccc(Nc2nccc(-c3cc4ccccc4s3)n2)cc1", "test": "binding, competition with immobilised ligand", "setting": "1 µM", "remaining binding": "18%"}
{"Compound": "Nc1c(C(=O)NCc2ccc(C(=O)NCCCC3CCCCC3)cc2)cnn1-c1ccccc1", "test": "cell-free assay, competition with immobilised ligand", "setting": "0.1 µM", "remaining binding": "92%"}
{"Compound": "N[C@@H]1CCN(c2nccc(-c3cnn4ncccc34)n2)C1", "test": "binding", "setting": "1 µM", "remaining binding": "97%"}
{"Compound": "CCCOc1ccc([C@H]2[C@H](C(=O)O)[C@@H](c3ccc4c(c3)OCO4)CN2CC(=O)Nc2c(CC)cccc2CC)cc1", "test": "cell-free assay, competition with immobilised ligand", "setting": "1 µM", "remaining binding": "90%"}
{"Compound": "c1cncc(-c2cccc(Nc3nccc(NC4CCCCC4)n3)c2)c1", "test": "binding, competition with immobilised ligand", "setting": "10 µM", "remaining binding": "90%"}
{"Compound": "Cc1cnc(Nc2ccc(C(=O)N3CCC(N4CCCC4)CC3)cc2)nc1-c1cc2ccccc2s1", "test": "binding, competition with immobilised ligand", "setting": "1 µM", "remaining binding": "16%"}
{"Compound": "CS(=O)(=O)c1cc(C2(NC(=O)c3cncc4c3cnn4-c3ccc(F)cc3)CC2)ccn1", "test": "cell-free assay, competition with immobilised ligand", "setting": "1 µM", "remaining binding": "83%"}
{"Compound": "CCN1CCN(Cc2ccc(C(=O)Nc3ccc(C)c(Oc4ccc5c(c4)CC(=O)N5)c3)cc2C(F)(F)F)CC1", "test": "binding, competition with immobilised ligand", "setting": "1 µM", "remaining binding": "100%"}
{"Compound": "O=C(NCC1CCOCC1)c1n[nH]cc1NC(=O)c1c(F)cccc1F", "test": "binding, competition with immobilised ligand", "setting": "1 µM", "remaining binding": "96%"}
{"Compound": "CNC(=O)[C@@H]1CC[C@@H](n2c(-c3ccc4cnccc4c3)nc3ccc(C(=O)NCc4cccc(C(N)=O)c4)cc32)C1", "test": "binding, competition with immobilised ligand", "setting": "1 µM", "remaining binding": "100%"}
{"Compound": "COc1cc(-c2cn(C3CCc4c(F)cccc4N(CC(F)(F)F)C3=O)nn2)ccc1-n1cnc(C)c1 (centres unmarked)", "test": "cell-free assay, competition with immobilised ligand", "setting": "1 µM", "remaining binding": "99%"}
{"Compound": "CC1CCCN1c1nccc(-c2cnn3ncccc23)n1 (centres unmarked)", "test": "binding", "setting": "1 µM", "remaining binding": "99%"}
{"Compound": "NS(=O)(=O)c1cc(NC(=O)C2(c3ccccc3Cl)CC2)ccc1Oc1cccc(Cl)c1", "test": "cell-free assay, competition with immobilised ligand", "setting": "1 µM", "remaining binding": "98%"}
{"Compound": "CN(c1nccc(-c2cnn3ncccc23)n1)C1CC1", "test": "binding", "setting": "1 µM", "remaining binding": "100%"}
{"Compound": "C=CC(=O)N1CCC(C(=O)NCC(=O)N2CCN(c3nc(-c4cnc(N)nc4C(F)F)nc(N4CCOCC4)n3)CC2)CC1", "test": "binding, competition with immobilised ligand", "setting": "1 µM", "remaining binding": "96%"}
{"Compound": "COc1cnc(Nc2cccc(S(N)(=O)=O)c2)nc1N1CCN(c2ccccc2)CC1", "test": "binding, competition with immobilised ligand", "setting": "1 µM", "remaining binding": "83%"}
{"Compound": "C[C@@H]1CCN(c2nccc(-c3cnn4ncccc34)n2)C1", "test": "binding", "setting": "1 µM", "remaining binding": "79%"}
{"Compound": "CC(=O)N1CCC(c2ccc(C(=O)NC3=NCCN3)cc2C(F)(F)F)CC1", "test": "cell-free assay, competition with immobilised ligand", "setting": "1 µM", "remaining binding": "100%"}
{"Compound": "O=C(c1ccc(Nc2nccc(-c3cc4ccccc4s3)n2)cc1)N1CCC(N2CCCC2)CC1", "test": "binding, competition with immobilised ligand", "setting": "1 µM", "remaining binding": "13%"}
{"Compound": "Cc1cnn2ncc(-c3ccnc(N(C)C)n3)c2c1", "test": "binding", "setting": "1 µM", "remaining binding": "74%"}
